Shown are actives, neighbours in structure and some others; about 2.4% of the full set was active somewhere.
SIAE inh: inhibitors of human sialic acid acetylesterase SIAE; SIAE FP-Rh probe binding, fluorescence polarization; inhibition, % at 9.66 µM; 0.69% of 370,000 active; AID 1053197;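 active means inhibition above a cutoff: mean of compounds within the control limits plus 3 SD of those, cut at about 17% in these data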
TDP2 inh: blocks human TDP2 phosphodiesterase activity. inhibition, % at 12.8 µM. O95551. 0.34% of 370,000 active. recombinant TDP2, T5PNP hydrolysis, p-nitrophenol absorbance 415 nm. AID 720702;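 active means inhibition above the mean of all tested compounds plus 3 SD, set per campaign, cut at about 25% in these data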
Target sequence (O95551 whole entry, looked up): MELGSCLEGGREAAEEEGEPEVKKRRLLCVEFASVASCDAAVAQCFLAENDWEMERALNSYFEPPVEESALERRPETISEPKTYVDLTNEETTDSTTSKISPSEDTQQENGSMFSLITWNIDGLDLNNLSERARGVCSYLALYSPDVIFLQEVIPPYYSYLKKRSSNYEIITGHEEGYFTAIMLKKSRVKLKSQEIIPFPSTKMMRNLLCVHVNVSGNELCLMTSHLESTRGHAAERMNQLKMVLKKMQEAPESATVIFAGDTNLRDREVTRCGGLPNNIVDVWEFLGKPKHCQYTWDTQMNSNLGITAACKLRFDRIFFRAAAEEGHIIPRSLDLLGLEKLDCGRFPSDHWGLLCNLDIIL
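Read-out basis: percent inhibition. System: recombinant human TDP2. Buffer or medium: Mg2+-containing Tris-HCl buffer, pH 7.5. Repeats: single replicate. Timing: reaction 2 h, 37 °C. Benchmarks: high control without enzyme, low control DMSO plus TDP2. Probe or stimulus: 5 mM T5PNP. Doses: 12.8 µM only. Measured by: epi absorbance of p-nitrophenol freed from T5PNP by hydrolysis.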
GSTO1 counter: counter-screen for RBBP9 inhibitors: inhibitors of human GSTO1. AID 1974. 1.1% of 300,000 active. inhibition, % at 5.96 µM. recombinant GSTO1, activity-based probe fluorescence polarization. P78417;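 active means inhibition above the campaign mean inhibition plus 3 SD, cut at about 35% in these data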
Apaf-1 inh: human Apaf-1 inhibition. reconstituted apoptosome caspase-3 activity, DEVD-Rh110 fluorescence. AID 489030. 0.71% of 330,000 active. inhibition, % at 20 µM. O14727; active means inhibition of at least 40% at 20 µM
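Assay system: Apoptosome proteins | Medium: pH 7.5 Hepes buffer with CHAPS, BSA, DTT | Also added: Cytochrome c and DEVD-Rh110 substrate | Times: 30 min plus 50 min, RT | Detection: Rhodamine 110 fluorescence at Ex 480/Em 540 nm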
PAD4 FP inh: inhibitors of human PAD4. Q9UM07. recombinant PAD4, RCA probe fluorescence polarization. inhibition, % at 6.36 µM. 0.41% of 330,000 active. AID 485272;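 active means percent inhibition above a cutoff equal to the mean of all tested compounds plus 3 SD, cut at about 15% in these data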
TCR-CD3 inh: inhibitors of human TCR-CD3 interaction; TAMRA-labeled TCR probe fluorescence, biochemical; inhibition, % at 9.4 µM; 0.37% of 360,000 active; in the data active means inhibition above about 19%;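 further: recombinant mutant TCR 2C K166C tagged with TAMRA read by polarization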
GSTO1 inh conf: confirmation of human GSTO1 inhibitors; AID 2176; shares compounds with GSTO1 counter; 54% of 2,400 active; recombinant GSTO1, probe fluorescence polarization; inhibition, % at 5.96 µM;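 active means inhibition above the primary screen's cutoff, its mean inhibition plus 3 SD, cut at about 35% in these data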;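 further: loss of polarization as inhibitors block binding of rhodamine sulfonate ester activity probe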
GSTO1 recomb ABPP: GSTO1 (human) inhibition by gel ABPP | shares compounds with GSTO1 counter | recombinant GSTO1, gel ABPP SE-Rh probe fluorescence | inhibition, % at 1 µM | 30% of 130 active | AID 463110;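 active means inhibition of the enzyme GSTO1 above about 75%, limit read from the data; inactive means inhibition below that limit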
A number is an active result; . = inactive; / = no result shown.

SMILES | SIAE inh | TDP2 inh | GSTO1 counter | Apaf-1 inh | PAD4 FP inh | TCR-CD3 inh | GSTO1 inh conf | others
Cc1ccc(N(C(=O)CCl)C(C(=O)NC2CCCCC2)c2cccnc2)cc1C (stereo not drawn) | . | . | 99 | / | . | . | 92 | GSTO1 recomb ABPP=.
O=C(CNC(=O)c1ccccc1)Sc1ccccc1 | . | . | / | / | / | . | /
CCOC(=O)C1CCCN(c2c(NCCN3CCCCC3CC)c(=O)c2=O)C1 (stereo not drawn) | . | . | 58 | . | . | . | .
O=Nc1ccc(O)c2ncccc12 | . | . | 69 | . | . | . | .
COc1ccccc1-c1noc(CCCC(=O)NC2CCCCC2)n1 | . | . | . | . | . | . | /
O=C(N/N=C/c1ccc(O)c(O)c1O)/C(=C/c1ccc([N+](=O)[O-])cc1)NC(=O)c1ccccc1 | . | . | 54 | . | . | . | .
O=C(CCc1ccc(O)cc1)c1c(O)cc(O)cc1O | . | . | 46.4 | . | . | . | .
CC(C)NC(=O)CN1CCN(C(=O)CCl)CC1 | . | . | 38 | . | . | . | 58 | GSTO1 recomb ABPP=.
COc1cccc(C(=O)NNC(=O)c2ccccc2)c1 | . | . | / | . | / | . | /
Cc1ccc(O)c(O)c1 | / | / | 54.6 | . | . | / | .
CCOc1ccc(NC(=O)C2C(C(=O)O)C3(Cl)C(Cl)=C(Cl)C2(Cl)C3(Cl)Cl)cc1 (stereo not drawn) | . | . | 43.7 | . | . | . | .
O=S(=O)(O)c1cccc2c(N=Nc3ccc(O)c4ncccc34)cccc12 | / | / | 65 | / | . | / | 63
COCCn1c(=O)[nH]c(=O)c2c1nc(-c1ccc(-c3ccc(Cl)cc3[N+](=O)[O-])o1)n2Cc1ccccc1 | . | . | 59.6 | . | . | . | .
CN1c2ccccc2C(C)(C)C12CC(CCl)=NO2 (stereo not drawn) | / | / | 46.1 | . | . | / | 96.3 | GSTO1 recomb ABPP=.
CCOC(=O)c1[nH]c2ccc(OC)cc2c1NC(=O)CN1CCc2ccccc2C1 | . | . | 51 | . | . | . | .
CCOC(=O)c1ccccc1NC(=O)COC(=O)C(CCSC)NC(=O)COc1ccccc1 (stereo not drawn) | / | / | . | . | . | / | /
CCC(CC)C(=O)Nc1c(C)n(C)n(-c2ccccc2)c1=O | . | . | . | . | . | . | /
O=C1C2C3C=CC(C2C(=O)N1c1ccc(O)cc1)C1C2C(=O)N(c4ccc(O)cc4)C(=O)C2C31 (stereo not drawn) | . | . | 42 | . | . | . | .
COc1ccccc1NC(=O)Cc1nc(CCl)cs1 | . | . | 68 | . | . | . | 95 | GSTO1 recomb ABPP=.
CC1(OC(=O)CCc2ccccc2)C(=O)C=C2C=C(c3ccc(C#N)cc3)N(C3CCCC3)C=C2C1=O (stereo not drawn) | . | . | . | . | . | . | /
N#C/C(N=Nc1ccccc1O)=N\Nc1ccccc1O | . | . | 87 | . | . | . | 68
Oc1ccccc1O | . | . | . | . | . | . | /
Cc1cc(NC(=O)COC(=O)C2CC2)ccc1Br | . | . | / | . | . | . | /
COc1ccccc1C(=O)Nc1ccc(S(=O)(=O)Nc2cc(C)nc(C)n2)cc1 | . | . | . | . | . | . | /
COc1cccc(C(=O)NNC(=O)C(=O)Nc2ccc(OC)cc2OC)c1 | . | . | . | . | . | . | /

Assay outcomes (PubChem)
